Measured values from ChEMBL document CHEMBL5126600, “Discovery of the First-in-Class G9a/GLP Covalent Inhibitors” (J Med Chem, 2022).
Active and inactive are the calls of the source. The rule behind the calls is not given here.

Key:
MDA-MB-231 = experiment: Cytotoxicity against human MDA-MB-231 cells after 3 days by CCK-8 assay; format: functional, cell-based; details: time 3.0 day
Method in brief: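 MDA-MB-231 cells seeded at 1 × 10^4 per well in 96-well plates, exposed to compounds over a range of concentrations for 3 days.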

[1] = molecular target: Histone-lysine N-methyltransferase 2A (Homo sapiens) (UniProt Q03164); experiment: Inhibition of N-terminal His-tagged MLL1 (3745 to 3969 residues) (unknown origin) expressed in Escherichia coli at 1 uM using 3H-SAM as a substrate relative to control
Method in brief: (§1)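 Contracted 3H-SAM methyl-transfer scintillation proximity assay against a panel of methyltransferases; compound tested at 1 μM in duplicate; inhibition expressed as percent of control enzyme activity.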

[2] = molecular target: Histone-lysine N-methyltransferase EZH1 (Homo sapiens) (UniProt Q92800); experiment: Inhibition of N-terminal His-tagged full-length recombinant human EZH1 ( 2 to 747 residues) expressed in baculovirus expression system at 1 uM using 3H-SAM as a substrate relative to control; method in brief: as §1
Sequence of Histone-lysine N-methyltransferase EZH1 (Homo sapiens) (Q92800 whole entry, the tested form may be a part): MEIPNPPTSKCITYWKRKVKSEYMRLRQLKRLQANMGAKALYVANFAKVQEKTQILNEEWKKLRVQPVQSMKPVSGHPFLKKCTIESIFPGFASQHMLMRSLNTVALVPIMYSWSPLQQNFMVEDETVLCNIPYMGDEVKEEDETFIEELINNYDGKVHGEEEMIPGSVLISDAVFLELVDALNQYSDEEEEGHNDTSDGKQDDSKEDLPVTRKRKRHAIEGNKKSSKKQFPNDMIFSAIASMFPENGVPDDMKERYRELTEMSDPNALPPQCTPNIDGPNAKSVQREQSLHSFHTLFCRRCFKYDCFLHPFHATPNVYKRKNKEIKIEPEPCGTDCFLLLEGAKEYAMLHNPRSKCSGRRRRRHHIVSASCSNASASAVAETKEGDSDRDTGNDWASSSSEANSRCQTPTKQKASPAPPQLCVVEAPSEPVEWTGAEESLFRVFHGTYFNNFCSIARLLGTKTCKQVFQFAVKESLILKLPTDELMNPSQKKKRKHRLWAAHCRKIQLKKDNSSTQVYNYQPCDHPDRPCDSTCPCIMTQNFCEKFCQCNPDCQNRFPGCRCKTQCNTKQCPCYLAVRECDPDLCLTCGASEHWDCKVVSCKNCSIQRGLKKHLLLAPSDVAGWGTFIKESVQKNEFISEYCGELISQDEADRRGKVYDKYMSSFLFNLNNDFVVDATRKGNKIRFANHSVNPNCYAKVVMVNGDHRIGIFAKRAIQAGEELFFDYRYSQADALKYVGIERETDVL

[3] = molecular target: Histone-lysine N-methyltransferase EZH2 (Homo sapiens) (UniProt Q15910); experiment: Inhibition of N-terminal His-tagged EZH2 (2 to 746 residues) (unknown origin) expressed in baculovirus expression system at 1 uM using 3H-SAM as a substrate relative to control; method in brief: as §1
Sequence of Histone-lysine N-methyltransferase EZH2 (Homo sapiens) (Q15910 whole entry, looked up, the tested form may be a part): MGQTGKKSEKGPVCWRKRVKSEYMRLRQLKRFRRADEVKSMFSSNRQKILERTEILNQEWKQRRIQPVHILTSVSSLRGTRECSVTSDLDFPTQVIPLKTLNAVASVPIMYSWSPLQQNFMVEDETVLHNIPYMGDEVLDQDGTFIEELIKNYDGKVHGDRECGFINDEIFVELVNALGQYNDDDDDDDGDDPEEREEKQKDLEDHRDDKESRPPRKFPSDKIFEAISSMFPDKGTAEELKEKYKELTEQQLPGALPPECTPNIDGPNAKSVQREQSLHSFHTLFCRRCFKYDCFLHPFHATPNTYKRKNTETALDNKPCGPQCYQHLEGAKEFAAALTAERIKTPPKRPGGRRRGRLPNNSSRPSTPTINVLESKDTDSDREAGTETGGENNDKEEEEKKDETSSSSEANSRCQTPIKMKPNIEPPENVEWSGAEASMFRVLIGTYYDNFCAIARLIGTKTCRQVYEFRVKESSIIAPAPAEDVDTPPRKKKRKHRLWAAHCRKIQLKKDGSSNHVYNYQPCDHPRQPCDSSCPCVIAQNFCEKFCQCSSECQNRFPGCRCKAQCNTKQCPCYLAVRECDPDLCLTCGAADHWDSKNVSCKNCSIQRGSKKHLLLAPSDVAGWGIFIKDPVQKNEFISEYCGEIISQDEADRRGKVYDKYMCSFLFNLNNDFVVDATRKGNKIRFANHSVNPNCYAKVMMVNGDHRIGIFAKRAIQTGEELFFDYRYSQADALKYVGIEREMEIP

Q: Which results are given for `C=CC(=O)Nc1cc(NC2CCN(C(C)C)CC2)c2cc(OC)c(OCCCN3CCCC3)cc2n1`?
A: Activity (MDA-MB-231): Active; inhibition [1]: < 50%; inhibition [2]: < 50%; inhibition [3]: < 50%
